Laboratory results published in ChEMBL document CHEMBL1932972, “ent-Kaurane diterpenoids from Croton tonkinensis stimulate osteoblast differentiation” (J Nat Prod, 2011).
The source made the active and inactive calls.

How the values were obtained:
C2C12 [1] = test: Induction of osteoblast differentiation in mouse C2C12 cells assessed as increase in OSE promoter activity at 10 uM measured 48 hrs by luciferase reporter gene analysis; assay type: functional, cell-based
Outline: (§1)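 C2C12 cells seeded and grown 24 h, then transiently transfected (Ca3PO4 or Lipofectamine Plus) with ALP-, OC-, BSP- or OSE-luciferase reporter plus pCMV β-gal to normalise transfection efficiency. Treated at 10 μM. Luciferase read from cell lysates 48 h post-transfection; three independent experiments.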

C2C12 [2] = test: Induction of osteoblast differentiation in mouse C2C12 cells assessed as increase in ALP promoter activity at 10 uM measured 48 hrs by luciferase reporter gene analysis; assay type: functional, cell-based; outline: as §1
C2C12 [3] = test: Induction of osteoblast differentiation in mouse C2C12 cells assessed as increase in ALP promoter activity measured 48 hrs by luciferase reporter gene analysis; assay type: functional, cell-based
Outline: (§2)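 ALP- or OC-luciferase reporter transfected into C2C12 cells with pCMV β-gal control (Ca3PO4 or Lipofectamine Plus), after 24 h growth post-seeding. Dose-response at 1, 5 and 10 μM. Lysate luciferase activity measured 48 h later; three independent experiments.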

C2C12 [4] = test: Increase in collagen type 1 alpha mRNA expression in mouse C2C12 cells by RT-PCR analysis; assay type: functional, cell-based
Outline: (§3)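 C2C12 cells (DMEM, 20% FBS, 37 °C, 5% CO2) treated at 1, 5, 10 μM, with BMP2 as comparator. Total RNA extracted with TRIzol. cDNA made from 1 μg RNA using random primers. Semiquantitative RT-PCR for ALP and collagen type 1α with GAPDH reference, 28−30 cycles (94 °C 30 s, primer-specific annealing 30 s, 72 °C 30 s).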

C2C12 [5] = test: Increase in ALP mRNA expression in mouse C2C12 cells by RT-PCR analysis; assay type: functional, cell-based; outline: as §3
C2C12 [6] = test: Induction of osteoblast differentiation in mouse C2C12 cells assessed as increase in osteoclacin promoter activity measured 48 hrs by luciferase reporter gene analysis; assay type: functional, cell-based; outline: as §2
C2C12 [7] = test: Induction of osteogenesis in mouse C2C12 cells assessed as increase in osteoblast differentiation-associated ALP level at 10 uM after 2 days in presence of 5 ng/mL BMP2
C2C12 [8] = test: Induction of osteoblast differentiation in mouse C2C12 cells assessed as increase in of bone sialoprotein promoter activity at 10 uM measured 48 hrs by luciferase reporter gene analysis; assay type: functional, cell-based; outline: as §1
C2C12 [9] = test: Induction of osteoblast differentiation in mouse C2C12 cells assessed as increase in osteoclacin promoter activity at 10 uM measured 48 hrs by luciferase reporter gene analysis; assay type: functional, cell-based; outline: as §1

Measured: Activity

C=C1C[C@@]23CC[C@@H]4[C@@](C)(COC(C)=O)CCC[C@@]4(C)[C@@H]2[C@H](O)C[C@@H]1C3
active: C2C12 [1] | C2C12 [2] | C2C12 [3] Dose-dependent effect | C2C12 [4] Dose-dependent effect | C2C12 [5] Dose-dependent effect | C2C12 [6] Dose-dependent effect | C2C12 [7] | C2C12 [8] | C2C12 [9]

C=C1C[C@@]23CC[C@@H]4[C@@](C)(CO)CCC[C@@]4(C)[C@@H]2[C@@H](OC(C)=O)C[C@@H]1C3
active: C2C12 [1] | C2C12 [2] | C2C12 [3] Dose-dependent effect | C2C12 [4] Dose-dependent effect | C2C12 [5] Dose-dependent effect | C2C12 [6] Dose-dependent effect | C2C12 [7] | C2C12 [8] | C2C12 [9]

C=C1C[C@]23C[C@H]1CC[C@H]2[C@]1(C)CCC[C@](C)(COC(C)=O)[C@H]1C[C@H]3O
active: C2C12 [1] | C2C12 [2] | C2C12 [3] Dose-dependent effect | C2C12 [6] Dose-dependent effect | C2C12 [7] | C2C12 [8] | C2C12 [9]

C=C1C[C@@]23CC[C@@H]4[C@@](C)(COC(C)=O)CCC[C@@]4(C)[C@@H]2CC[C@@H]1[C@H]3O
active: C2C12 [1] | C2C12 [2] | C2C12 [3] Dose-dependent effect | C2C12 [4] Dose-dependent effect | C2C12 [5] Dose-dependent effect | C2C12 [6] Dose-dependent effect | C2C12 [7] | C2C12 [8] | C2C12 [9]
